These results are taken from ChEMBL document CHEMBL3045217, “Factors affecting the synergy of thiabendazole, sodium bicarbonate, and heat to control postharvest green mold of citrus fruit” (J Agric Food Chem, 2008).

For data set [1], the system named is Penicillium digitatum. Briefly: Fungicidal activity against Penicillium digitatum infected Valenica oranges assessed as fruit weight loss at 600 mg/L treated for 1 min at 20 degC postharvest at 20 hr after fungal conidial inoculation measured after 21 days of storage at 17 degC in presence of 1% SBC (water Rvb = 11.20%). Type of data set: functional.
Data set [2] has as its system Penicillium digitatum. Briefly: Fungicidal activity against Penicillium digitatum infected Valenica oranges assessed as fruit weight loss at 200 mg/L treated for 1 min at 50 degC postharvest at 20 hr after fungal conidial inoculation measured after 14 days of storage at 17 degC (water Rvb = 6.18%). Type of data set: functional.
The subject of data set [3] is Penicillium digitatum. Briefly: Fungicidal activity against Penicillium digitatum infected Valenica oranges assessed as fruit weight loss at 400 mg/L treated for 1 min at 40 degC postharvest at 20 hr after fungal conidial inoculation measured after 14 days of storage at 17 degC in presence of 2% SBC (water Rvb = 9.20%). Type of data set: functional.
The test system of data set [4] is Penicillium digitatum. Briefly: Fungicidal activity against Penicillium digitatum infected Valenica oranges assessed as fruit weight loss at 600 mg/L treated for 1 min at 20 degC postharvest at 20 hr after fungal conidial inoculation measured after 14 days of storage at 17 degC in presence of 2% SBC (water Rvb = 8.02%). The class given is functional.
In data set [5] the test system is Penicillium digitatum. Description: Fungicidal activity against Penicillium digitatum infected Valenica oranges assessed as fruit weight loss at 400 mg/L treated for 1 min at 40 degC postharvest at 20 hr after fungal conidial inoculation measured after 21 days of storage at 17 degC in presence of 2% SBC (water Rvb = 13.47%). Type of data set: functional.
For data set [6], the system named is Penicillium digitatum. Description: Fungicidal activity against TBZ-sensitive Penicillium digitatum infected Nova mandarins assessed as postharvest green mold incidence at 400 mg/L treated for 1 min at 40 degC at 20 hr after fungal conidial inoculation measured after 5 days of storage at 20 degC (water Rvb = 100%). The class given is functional. In outline:
(§1)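 Fruit were surface-disinfected in 1 g/L hypochlorite for 30 s, rinsed, dried, then wounded twice equatorially (2 mm × 2 mm rod). Inoculation was a 1 min dip in P. digitatum conidia, 1 × 10^5 conidia/mL final. Fruit were held 20 h at 20 °C and 90% RH, dipped 1 min (SBC wt/vol), and air-dried. Storage was 20 °C, 90% RH. Decay incidence (% fruit with lesions) was scored at 5 d for mandarins and 7 d for oranges. Three replicates of 40 fruit were used; arcsin-transformed data were compared by LSD, p ≤ 0.05.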

Data set [7] concerns Penicillium digitatum. Description: Fungicidal activity against TBZ-sensitive Penicillium digitatum infected Valencia oranges assessed as postharvest green mold incidence at 400 mg/L treated for 1 min at 40 degC at 20 hr after fungal conidial inoculation measured after 7 days of storage at 20 degC in presence of 0.5% SBC (water Rvb = 42.5%). Type of data set: functional. In outline:
as §1

For data set [8], the system named is Penicillium digitatum. Description: Fungicidal activity against TBZ-resistant Penicillium digitatum infected Valencia oranges assessed as postharvest green mold incidence at 600 mg/L treated for 1 min at 20 degC at 20 hr after fungal conidial inoculation measured after 7 days of storage at 20 degC in presence of 1% SBC (water Rvb = 54.2%). Type of data set: functional.

Data set [9] relates to Penicillium digitatum. Description: Fungicidal activity against TBZ-resistant Penicillium digitatum infected Valencia oranges assessed as postharvest green mold incidence at 600 mg/L treated for 1 min at 20 degC at 20 hr after fungal conidial inoculation measured after 7 days of storage at 20 degC in presence of 0.5% SBC (water Rvb = 85.8%). The class given is functional.

Data set [10] relates to Penicillium digitatum. Description: Fungicidal activity against Penicillium digitatum infected Valenica oranges assessed as fruit weight loss at 400 mg/L treated for 1 min at 40 degC postharvest at 20 hr after fungal conidial inoculation measured after 21 days of storage at 17 degC in presence of 0.5% SBC (water Rvb = 11.43%). Type of data set: functional.
Data set [11] has as its system Fruit. Description: Total drug residues in Citrus sinensis cvs. Salustiana (Salustiana oranges) fruit at 600 mg/L treated for 3 min at 50 degC postharvest measured after overnight incubation at 17 degC by GC analysis. Type of data set: ADME. The settings on record: 0.05 h. In outline: (§2)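 'Salustiana' oranges were water-washed, dried, dipped, then dried overnight at 17 °C in the dark. Unextracted fruit were used for total residues. Peel from five oranges was frozen at -18 °C. 5 g homogenized peel was extracted with 10 mL ethyl acetate/hexane (1/1) plus 2 g NaCl, shaken 30 min, then 1 mL of organic layer was dried under N2, redissolved in acetone, and run by GC without cleanup. Results are on a whole-fruit basis.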

Data set [12] concerns Fruit. Description: Total drug residues in Citrus sinensis cvs. Salustiana (Salustiana oranges) fruit at 600 mg/L treated for 1 min at 50 degC postharvest measured after overnight incubation at 17 degC by GC analysis. Type of data set: ADME. In outline:
as §2

The subject of data set [13] is Fruit. Briefly: Drug residues in Citrus sinensis cvs. Valencia late (Valencia oranges) at 400 mg/L treated for 1 min at 40 degC postharvest measured immediately post-drug treatment in presence of 2% SBC by GC analysis. Type of data set: ADME. The procedure, abridged: (§3)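 'Valencia' oranges were dipped 1 min in TBZ at 600 mg/L (20 °C, ±0.5, 1 or 2% wt/vol SBC), 400 mg/L (40 °C, ±SBC) or 200 mg/L (50 °C, alone), then air-dried. They were sampled at 0, 10 and 20 days at 17 °C. Peel of five fruit was frozen, and 5 g of homogenate was extracted with ethyl acetate/hexane (1/1) plus NaCl. The extract was dried under N2, taken up in acetone and analysed by GC. Results are mg/kg on a whole-fruit basis.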

In data set [14] the test system is Fruit. Description: Drug residues in Citrus sinensis cvs. Valencia late (Valencia oranges) at 600 mg/L treated for 1 min at 20 degC postharvest measured immediately post-drug treatment in presence of 2% SBC by GC analysis. Type of data set: ADME. In outline:
as §3

Data set [15] deals with Fruit. Description: Drug residues in Citrus sinensis cvs. Valencia late (Valencia oranges) at 600 mg/L treated for 1 min at 20 degC postharvest measured immediately post-drug treatment by GC analysis. The class given is ADME. The procedure, abridged:
as §3

Data set [16] concerns Inner fruit. Description: Drug residues in Citrus sinensis cvs. Salustiana (Salustiana oranges) inner fruit at 600 mg/L treated for 3 min at 50 degC postharvest measured after overnight incubation at 17 degC by GC analysis. The settings on record: 0.05 h. Type of data set: ADME. In outline: (§4)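 'Salustiana' oranges were washed with water and air-dried. They were dipped 1 or 3 min in TBZ 600 mg/L at 20 or 50 °C, or 1 min in TBZ 600 mg/L plus 2% SBC at 20 °C, then dried overnight at 17 °C in the dark. Surface residue was taken by water extraction and wax residue by chloroform extraction. Inner residue was measured in fruit after both extractions. Extracts were dried under N2, taken up in acetone and analysed by GC. Values are mg/kg on a whole-fruit basis.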

Data set [17] has as its system Inner fruit. Briefly: Drug residues in Citrus sinensis cvs. Salustiana (Salustiana oranges) inner fruit at 600 mg/L treated for 1 min at 20 degC postharvest measured after overnight incubation at 17 degC by GC analysis. Type of data set: ADME. In outline: as §4
A further data set relates to Cuticular wax. Briefly: Drug residues in Citrus sinensis cvs. Salustiana (Salustiana oranges) cuticular wax at 600 mg/L treated for 1 min at 50 degC postharvest measured after overnight incubation at 17 degC by GC analysis. The class given is ADME. In outline: as §4
The subject of data set [18] is Fruit. Description: Drug residues in Citrus sinensis cvs. Valencia late (Valencia oranges) at 400 mg/L treated for 1 min at 40 degC postharvest measured after 20 days of storage at 17 degC in presence of 1% SBC by GC analysis. The class given is ADME. The procedure, abridged: as §3

For the compound `c1ccc2[nH]c(-c3cscn3)nc2c1` [THIABENDAZOLE], the Activity with Penicillium digitatum [1] worked out at 12.35%; in the data set on Penicillium digitatum [2], 5.8%; in the data set with Penicillium digitatum [3] it was 9.45%; in the data set on Penicillium digitatum [4] it was 9.38%; in the data set with Penicillium digitatum [5], 13.98%; in the data set on Penicillium digitatum [6] it was 1.7%. Moreover, the Activity with Penicillium digitatum [7] stood at 16.7%; with Penicillium digitatum [8], 25%; in the data set on Penicillium digitatum [9] it was 38.3%; in the data set on Penicillium digitatum [10], 12.23%. The Drug uptake with Fruit [11] stood at 1.6 mg/kg; with Fruit [12] it was 1.12 mg/kg; in the data set with Fruit [13] it was 0.74 mg/kg; in the data set with Fruit [14], 1.22 mg/kg; in the data set on Fruit [15], 1.59 mg/kg; with Inner fruit [16] it was 0.4 mg/kg. Also, the Drug uptake worked out at 0.13 mg/kg in the data set on Inner fruit [17], 0.54 mg/kg with Cuticular wax and 0.71 mg/kg in the data set on Fruit [18].
